The record followed here is ChEMBL document CHEMBL1157767, “Phenylcinnamides as novel antimitotic agents” (J Med Chem, 2010).

Activity calls are given as the source filed them. No cut-off for these calls is given here. A value given as a limit tells only on which side of the number the result lay.

The test system of assay [1] is U-937. Put plainly: Cytotoxicity against human U937 cells after 72 hrs MTS assay. Format: functional, cell-based. The conditions noted are these: U-937, 72 h. The method, boiled down:
(§1)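 Cells in RPMI-1640/10% FBS seeded at 1 × 10⁵ (U-937, HL-60) or 1.5 × 10⁵ (HL-60/VCR) cells/mL with compound from DMSO series, 10 concentrations 100 μM to 5 nM, five replicates; 72 h at 37 °C. MTS/PMS added until vehicle OD ≈1.5, A490. Internal positive and DMSO controls; IC50 by four-parameter logistic fit; SD from ≥3 experiments, or mean of two.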
A general note: Formazan colour is commonly taken as a measure of viable cells.

Assay [2] has as its system HeLa. Put plainly: Cytotoxicity against human HeLa cells after 72 hrs SRB assay. Format: functional, cell-based. The method, boiled down:
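HeLa cells (5 × 10⁴ cells/mL suspension) seeded with compound from DMSO dilution series, 10 concentrations 100 μM to 5 nM, five replicates each; 72 h at 37 °C, 5% CO₂. TCA fixation, sulforhodamine B staining, bound dye released in 10 mM Tris pH 10.5, A510. Plate positive and DMSO controls calibrate % death; IC50 from four-parameter logistic fit; SD from ≥3 experiments, or mean of two.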
A general note: Sulforhodamine B stains cellular protein and so reports cell mass.

The test system of assay [3] is HeLa. Put plainly: Induction of mitotic arrest in human HeLa cells assessed as increase in number of cells with mitotic DNA by indirect immunofluorescence staining. Format: functional, cell-based.
For assay [4], the system named is U-937. Put plainly: Cell cycle arrest in human U937 cells by accumulation of cells at G2/M phase at 25 uM after 9 hrs by propidium iodide staining based flow cytometry. Format: functional. On the technique in general: In flow cytometry, cells or beads pass a laser one at a time.
Assay [5] can be described thus: Inhibition of tubulin polymerization at 100 uM by turbidimetry.
Assay [6] has as its system HeLa. Put plainly: Induction of mitotic arrest in human HeLa cells assessed as chromosomal condensation at 25 uM after 6 hrs fluorescence confocal microscopy. Format: functional, cell-based. The method, boiled down: (§2)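 HeLa on nitric acid-washed coverslips, treated at 70% confluency for 6 h with compound (25 μM) or DMSO (0.2% final). Glutaraldehyde fixation in BRB-80, Triton X-100 permeabilization, NaBH₄ reduction, goat-serum block, FITC anti-α-tubulin plus Alexa-Fluor 488 secondary, propidium iodide with RNase A; laser scanning confocal imaging, 63× oil objective.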

Assay [7] deals with HL-60. As to the kind of experiment: Selectivity ratio of IC50 for vincristine-resistant human HL60 cells to IC50 for human HL60 cells. Format: functional. The gist of the method: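 Ratio of MTS-assay IC50 (72 h) in P-gp-overexpressing, vincristine/colchicine-resistant HL-60/VCR over IC50 in parental HL-60.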
In assay [8] the test system is HL-60. As to the kind of experiment: Cytotoxicity against vincristine-resistant human HL60 cells after 72 hrs MTS assay. It is filed as functional, cell-based. The conditions noted are these: HL-60, 72 h. The gist of the method:
as §1

Assay [9] concerns HL-60. As to the kind of experiment: Cytotoxicity against human HL60 cells after 72 hrs MTS assay. Conditions: HL-60, 72 h. Format: functional, cell-based. The gist of the method: as §1
The test system of assay [10] is HeLa. As to the kind of experiment: Cell cycle arrest in human HeLa cells by accumulation of cells at G2/M phase at 25 uM after 9 hrs by M-phase fluorescence staining based flow cytometry. Format: functional. The gist of the method: (§3)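 HeLa synchronized in G1/S by double thymidine block, released by washing and plated in fresh medium with test agent (25 μM or 100 nM) or DMSO vehicle for 9 h at 37 °C. Cells fixed in 3% formaldehyde-PBS, permeabilized in cold MeOH, stained with mouse anti-phospho(Ser10) histone H3 then Alexa-Fluor 488 secondary, RNase A-treated, propidium iodide DNA stain. Dual-laser flow cytometry; PI marks G2/M, phospho-H3 marks M-phase.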

For assay [11], the system named is HeLa. As to the kind of experiment: Cell cycle arrest in human HeLa cells by accumulation of cells at G2/M phase at 25 uM after 9 hrs by propidium iodide staining based flow cytometry. The conditions noted are these: in the assay text read “M phase” for “G2/M phase”. Format: functional. The method, boiled down: as §3
The subject of assay [12] is HeLa. Put plainly: Induction of mitotic arrest in human HeLa cells assessed as mitotic index by indirect immunofluorescence staining (Rvb=2.2%). Format: functional.
Assay [13] deals with HeLa. Put plainly: Induction of mitotic arrest in human HeLa cells assessed as disruption of microtubule assembly at 25 uM after 6 hrs fluorescence confocal microscopy. Format: functional, cell-based. The method, boiled down: as §2
Assay [14] concerns HeLa. Put plainly: Cell cycle arrest in human HeLa cells by accumulation of cells at G2 phase at 100 nM after 9 hrs by propidium iodide staining based flow cytometry. Format: functional. The method, boiled down:
as §3

Assay [15] has as its system HeLa. Put plainly: Cell cycle arrest in human HeLa cells by accumulation of cells at M phase at 100 nM after 9 hrs by propidium iodide staining based flow cytometry. Format: functional. The method, boiled down:
as §3

The species entered for a further assay is Bos taurus. As to the kind of experiment: Inhibition of bovine brain tubulin polymerization at 10 uM by turbidimetry.

For `COc1cccc(NC(=O)/C=C/c2cc(OC)c(OC)c(OC)c2)c1`, the IC50 – broadly, the midpoint of a concentration-inhibition curve – in the assay on U-937 [1] was > 50 µM.

As to `COc1cc(NC(=O)/C=C/c2ccc(O)cc2)cc(OC)c1OC`, the results for the IC50 with U-937 [1] and in the assay with HeLa [2] were 32 µM and > 50 µM, respectively.

As to `COc1ccccc1/C=C/C(=O)Nc1ccccc1OC`, the values for the IC50 in the assay with U-937 [1] and in the assay with HeLa [2] were > 50 µM and 36.1 µM, respectively.

Turning to `COc1cccc(/C=C/C(=O)Nc2cc(OC)c(OC)c(OC)c2)c1`, the result with HeLa [3], in the assay on U-937 [4], in the assay with HeLa [6], with HeLa [10] and in the assay on HeLa [13] was Active. Also, the inhibition entry in assay [5] was “Active”. The IC50 with U-937 [1] was 3 µM; in the assay on HL-60 [8] it was 11.6 µM; with HL-60 [9], 3.1 µM; with HeLa [2] it was 11.3 µM. The “Ratio IC50” value in the assay with HL-60 [7] came out at 3.74. Further, the results for the Activity in the assay with HeLa [11] and in the assay on HeLa [12] were 49% and 18.2%, respectively.

For the compound `C#CCOc1cccc(/C=C/C(=O)Nc2cc(OC)c(OC)c(OC)c2)c1`, the IC50 in the assay on U-937 [1] came out at 6 µM; in the assay on HeLa [2] it was 2 µM.

With `COc1cc2c(c(OC)c1OC)-c1ccc(OC)c(=O)cc1[C@@H](NC(C)=O)CC2` [COLCHICINE], the Activity turned out to be 37% in the assay on HeLa [14] and 59% with HeLa [15]. Further, the “Ratio IC50” value in the assay on HL-60 [7] is reported as >1000. The IC50 in the assay on HL-60 [8] was > 100 µM; in the assay with HL-60 [9], 0.053 µM.

As for `COc1ccccc1/C=C/C(=O)Nc1cc(OC)c(OC)c(OC)c1`, the IC50 with U-937 [1] turned out to be 5.1 µM; in the assay with HeLa [2] it was 6.1 µM.

As to `COc1cc(/C=C/C(=O)Nc2cc(OC)c(OC)c(OC)c2)cc(OC)c1OC`, the IC50 with U-937 [1] was 15.3 µM; in the assay on HeLa [2] it was > 50 µM.

As to `COc1cc(NC(C)=O)cc(OC)c1OC`, the IC50 in the assay on U-937 [1] and in the assay on HeLa [2] was > 50 µM each time.

Consider `COc1cccc(/C=C/C(=O)Nc2c(C)cccc2C)c1`, for which the half-maximal inhibitory concentration (IC50) in the assay on U-937 [1] and in the assay on HeLa [2] was > 50 µM each time.

With `COc1cc(/C=C/C(=O)Nc2ccccc2)cc(OC)c1OC`, the IC50 with U-937 [1] and in the assay with HeLa [2] was > 50 µM in each case.

As for `COc1cccc(/C=C/C(=O)Nc2ccc3c(c2)OCCO3)c1`, the IC50 in the assay with U-937 [1] came out at 15.9 µM; with HeLa [2] it was 20.1 µM.

Regarding `COc1cc(NC(=O)/C=C/c2ccccc2)cc(OC)c1OC`, the IC50 is 45 µM with U-937 [1] and > 50 µM in the assay with HeLa [2].

Regarding `COc1cccc(/C=C/C(=O)Nc2cccc(OC)c2)c1`, the IC50 with U-937 [1] and in the assay on HeLa [2] was > 50 µM each time.

As for `COc1ccccc1NC(=O)/C=C/c1cccc(OC(F)(F)F)c1`, the IC50 in the assay with U-937 [1] worked out at 40.4 µM; in the assay with HeLa [2] it was 9.8 µM.

The compound `COc1ccc(NC(=O)/C=C/c2cccc(OC)c2)cc1` showed an IC50 in the assay on U-937 [1] of 18.1 µM.

Take `COC(=O)/C=C/c1cccc(OC)c1`: the IC50 in the assay on U-937 [1] and in the assay with HeLa [2] was > 50 µM in each case.

In the case of `COc1cc(NC(=O)/C=C/c2cc(OC)c(OC)c(OC)c2)cc(OC)c1`, the IC50 was 9.7 µM in the assay with U-937 [1] and 38.9 µM with HeLa [2].

Turning to `COc1cc(NC(=O)/C=C/c2cccc(O)c2)cc(OC)c1OC`, the IC50 was 56.7 µM in the assay on U-937 [1] and 18.7 µM in the assay on HeLa [2].

As to `COc1cc(NC(=O)/C=C/c2ccc(O)cc2)cc(OC)c1`, the IC50 with U-937 [1] and in the assay with HeLa [2] was > 50 µM throughout.

`COc1cccc(CCC(=O)Nc2ccccc2OC)c1`: the IC50 in the assay with U-937 [1] and in the assay on HeLa [2] was > 50 µM in each case.

Take `COc1ccc(NC(=O)/C=C/c2cc(OC)c(OC)c(OC)c2)cc1`: the IC50 was 22.4 µM with U-937 [1] and > 50 µM with HeLa [2].

On to `COc1cccc(/C=C/C(=O)NCc2cc(OC)c(OC)c(OC)c2)c1`, for which the IC50 in the assay with U-937 [1] and in the assay on HeLa [2] was > 50 µM in each case.

`COc1cc(NC(=O)/C=C/c2cccc(OC(F)(F)F)c2)cc(OC)c1OC`: the IC50 is 13.2 µM in the assay on U-937 [1], 13.1 µM with HL-60 [8], 13.2 µM in the assay on HL-60 [9] and 4.4 µM in the assay on HeLa [2]. Moreover, the “Ratio IC50” value in the assay on HL-60 [7] is recorded as 0.99.

In the case of `COc1cccc(/C=C/C(=O)Nc2cc(OC)cc(OC)c2)c1`, the IC50 in the assay with U-937 [1] was > 50 µM.

Consider `COc1cccc(/C=C/C(=O)Nc2ccccc2OC)c1`, for which the IC50 in the assay on U-937 [1] is > 50 µM.

On to `C=CCOc1cccc(/C=C/C(=O)Nc2cc(OC)c(OC)c(OC)c2)c1`, for which the IC50 was determined as 13.3 µM in the assay with U-937 [1] and 5.4 µM in the assay on HeLa [2].

In the case of `COc1cccc(/C=C/C(=O)Nc2ccccc2)c1`, the IC50 with U-937 [1] and in the assay on HeLa [2] was > 50 µM in each case.

For `COc1cccc(/C=C/C(=O)Nc2cc(C)cc(C)c2)c1`, the IC50 in the assay on U-937 [1] is > 50 µM.

For `COc1cc2c(cc1O)CC[C@@H]1[C@@H]2CC[C@]2(C)[C@@H](O)CC[C@@H]12` [2-METHOXYESTRADIOL], in the assay with HL-60 [7], the “Ratio IC50” value came out at 0.26. Also, the results for the IC50 with HL-60 [8] and with HL-60 [9] were 0.9 µM and 3.4 µM, respectively.

Turning to `COc1ccccc1NC(=O)/C=C/c1cc(OC)c(OC)c(OC)c1`, the IC50 in the assay with U-937 [1] and in the assay on HeLa [2] was > 50 µM throughout.

In the case of `COc1cc(NC(=O)/C=C/c2cccc(OCc3ccccc3)c2)cc(OC)c1OC`, the IC50 came to 1.8 µM in the assay with U-937 [1], 5.5 µM in the assay on HL-60 [8], 5.6 µM in the assay with HL-60 [9] and 2.1 µM in the assay with HeLa [2]. Also, in the assay on HL-60 [7], the “Ratio IC50” value was 0.98. For the same compound, the outcome in the assay with HeLa [13] was Active.

Regarding `COc1cccc(CCC(=O)Nc2cc(OC)c(OC)c(OC)c2)c1`, the IC50 in the assay with HeLa [2] is > 50 µM.

For the compound `CC(=O)O[C@H]1C(=O)[C@@]2(C)[C@H]([C@H](OC(=O)c3ccccc3)[C@]3(O)C[C@H](OC(=O)[C@H](O)[C@@H](NC(=O)c4ccccc4)c4ccccc4)C(C)=C1C3(C)C)[C@]1(OC(C)=O)CO[C@@H]1C[C@@H]2O`, the inhibition entry in [5] was “Active”. Also, the inhibition entry in the assay listed under Bos taurus was “inactive”.
